Assay outcomes from PubChem BioAssay.
AHR activator: activates the human aryl hydrocarbon receptor. P35869. AHR-responsive luciferase reporter cells, luminescence. activation, % at 5 µM. actives 2.5% (n = 320,000); in the data active = activation above about 47%;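 also: 0% = vehicle wells and 100% = reference agonist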
Fh CTSL1 inh: blocks F. hepatica cathepsin L1 in PFM18AAP counter-screen. AID 1906. inhibition, % at 5.96 µM. actives 0.49% (n = 300,000). recombinant F. hepatica cathepsin L1, Z-Leu-Arg-MCA fluorescence;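 active = inhibition above the mean of all tested compounds plus 3 SD, set per screening campaign, cut at about 17% in these data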;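 also: 0% = plate median of test compound wells and 100% = 1 µM Z-Phe-Ala-diazomethylketone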
PfM18AAP inh: blocks P. falciparum M18 aspartyl aminopeptidase; recombinant PfM18AAP, H-Glu-NHMec fluorogenic cleavage; inhibition, % at 7.35 µM; actives 1.2% (n = 290,000);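 active = inhibition above the campaign mean inhibition over all tested compounds plus 3 SD, cut at about 28% in these data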;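 also: 0% = plate median of test compound wells and 100% = 2 mM ZnCl2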
SENP1 FRET inh: SENP1 (human) catalytic domain inhibition | Q9P0U3 | recombinant SENP1 catalytic domain, CyPet-SUMO1-YPet FRET cleavage | inhibition, % at 10 µM | actives 0.21% (n = 360,000) | AID 624204;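 active = inhibition at least 30% at 10 µM, raw YFP signal under a set limit, fluorescence ratio 0.5 to 1.5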;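 also: 0% = enzyme with DMSO and 100% = no enzyme wells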
Target sequence (Q9P0U3 419-644 limits assumed): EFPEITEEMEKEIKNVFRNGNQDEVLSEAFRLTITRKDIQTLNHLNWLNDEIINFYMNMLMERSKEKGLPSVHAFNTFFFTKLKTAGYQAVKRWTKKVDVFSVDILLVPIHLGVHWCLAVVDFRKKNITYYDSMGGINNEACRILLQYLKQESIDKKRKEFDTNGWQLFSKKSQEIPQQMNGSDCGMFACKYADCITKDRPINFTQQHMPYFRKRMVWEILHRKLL
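material = recombinant human SENP1 catalytic domain, His6-tagged | quantity = 20 pM enzyme | reagent = 25 nM SUMO1 FRET substrate | compound dosing = 10 µM single point, 0.5% DMSO | timing = 50 min enzyme reaction, room temperature, light-protected | detection = FRET, CFP and YFP emission | control set = no-enzyme low, enzyme-DMSO high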
HDAC3 inhib: inhibitors of human histone deacetylase 3. O15379. recombinant HDAC3, fluorogenic peptide/trypsin coupled, fluorescence. inhibition, % at 8.3 µM. actives 0.15% (n = 320,000). AID 2718; in the data active = inhibition above about 26%, passing the limit was not always enough; inconclusive = no clear call, values can overlap the other calls
GAA850 FXN act: activators of GAA850 frataxin (FXN) promoter; HEK293 lucGAA850 FXN promoter luciferase reporter, 24 h; percent of 10 µM SAHA response; activation, % at 6 µM; AID 540364; actives 0.56% (n = 360,000);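 active = activation above the average of all compounds screened plus 3 SD, cutoff fixed separately per campaign, cut at about 7.5% in these data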;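 also: 0% = DMSO wells and 100% = 10 µM SAHA wells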
GAA30 counter: counter-screen for GAA850 frataxin promoter activators: GAA30 promoter activation; shares compounds with GAA850 FXN act; HEK293 lucGAA30 FXN promoter luciferase, 24 h; DMSO = 0%, 5 µM ipriflavone = 100%; activation, % at 6 µM; actives 66% (n = 1,900); AID 588350;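 active = mean activation above the mean of solvent-only control wells plus 3 SD, cut at about 22% in these data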;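 also: counterscreen of GAA850 promoter hits where activity marks nonselective or luminescence artifacts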
FXN GAA850 conf: confirmation of GAA850 frataxin (FXN) promoter activators. shares compounds with GAA850 FXN act. HEK293 lucGAA850 FXN promoter luciferase reporter, 24 h; 100% = activation by SAHA. activation, % at 6 µM. actives 86% (n = 1,900). AID 588351;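 active = mean activation above a set limit taken from the primary screen, cut at about 8% in these data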;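 also: 0% = DMSO wells and 100% = 10 µM SAHA wells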
Starred values were filed as active, the others as inactive; ? = inconclusive; · = not tested or not shown. An excerpt weighted towards active compounds, which were near 4.2% of everything screened.

SMILES	AHR activator	Fh CTSL1 inh	PfM18AAP inh	SENP1 FRET inh	HDAC3 inhib	GAA850 FXN act	GAA30 counter	FXN GAA850 conf
Cc1ccc2nc(-c3cccc(Br)c3)c(Cc3ccccc3)n2c1	·	·	·	3	·	·	·	·
CSc1ccc(CNC(=O)C2CCC(=O)N(CCc3ccc(Cl)cc3)C2)cc1 (centres undefined)	·	·	·	0	·	-3	·	·
Cn1ncc([N+](=O)[O-])c1C(=O)Nc1ccc(C2CCCCC2)cc1	34	1	4	0	11	5	·	·
CC(C)NC(=O)Nc1nnc([C@H]2C[C@H](O)[C@@H](CO)O2)s1	·	·	·	3	·	-2	·	·
Oc1csc(Cc2nc(-c3ccc(Br)cc3)cs2)n1	78*	-2	1	12	-4	7.6*	96*	38*
O=C(C#Cc1ccccc1)c1ccco1	-2	8	-60	1	3	12*	-116	-35
CC1=CCC[C@@H]2[C@]3(CC/C(=C/CO)CO)CO[C@@]2(C1)[C@@H](O)C[C@H]3C	·	·	·	1	·	1	·	·
COc1ccc(C(=O)NCCN(C)C)c2nc3ccccc3cc12	·	·	·	-45	·	10*	-14	71*
COc1cc(/C=C2\Oc3cc(O)ccc3C2=O)ccc1O	1	5	·	-21	10	8.3*	94*	38*
C/C(=N\NC(=O)CSCc1ccccc1Cl)c1cc(O)ccc1O	-2	3	16	6	2	1	·	·
COc1ccc(CCNC(=O)c2c[nH]c3ccc(F)cc3c2=O)cc1OC	22	2	0	-3	7	1	·	·
CC1(C(=O)NCCC#N)CCN1C(=O)C1(c2ccccc2)CCCC1 (centres undefined)	·	·	·	4	·	0	·	·
COC(=O)/C(=C1/Oc2cc(C)oc(=O)c2S1)C(F)(F)F	-2	7	10	-22	15	13*	17	24*
O=C(NCc1ccc(Cl)cc1)C1CCN(c2cnccn2)CC1	4	6	7	5	-2	0	·	·
O=C(CCCN1C(=O)c2ccccc2C1=O)Nc1c(C(=O)C2CC2)oc2ccccc12	3	0	8	1	-4	17*	28*	8.6*
COc1cccc(/C=N/Nc2ccc([N+](=O)[O-])cc2)c1O	9	0	12	-23	2	8.1*	106*	35*
CC(C)(C(=O)N1CCC1(C)C(=O)NC1Cc2ccccc2C1)c1ccccc1 (centres undefined)	·	·	·	1	·	1	·	·
N#CCn1c(C2CCCCC2)nc2ccccc2c1=O	5	0	1	-19	-3	9.3*	26*	14*
COc1cc(C(=O)COC(=O)C2CCCCC2)cc(OC)c1OC	1	·	·	1	3	2	·	·
COC(=O)C(=C/C(C)=C/c1cccnc1)C(=O)OC	-3	5	-3	1	-3	-4	·	·
CSCCC(NS(=O)(=O)c1ccc(C)cc1)C(=O)NC1CCCCCC1 (centres undefined)	2	-5	·	1	-7	-2	·	·
COC(=O)c1c(-c2ccccc2)csc1NC1=NS(=O)(=O)c2ccccc21	16	-2	-3	0	-10	8.9*	125*	43*
COc1ccc(/C=C2\OC(=O)c3c(OC)cccc32)cc1OC	-1	0	5	-23	-14	11*	111*	45*
CCOc1ccccc1C=C1SC(=S)N(CC)C1=O	·	·	·	-7	·	-1	·	·
COc1cccc(-c2cc3nc(Nc4ccc(OC)c(OC)c4)n(C)c(=O)c3s2)c1	·	·	·	1	·	3	·	·
